According to ChEMBL document CHEMBL1131052, “Bis-substituted malonic acid hydroxamate derivatives as inhibitors of human neutrophil collagenase (MMP8)” (J Med Chem, 1998):

Target: Neutrophil collagenase (Homo sapiens, UniProt P22894)
Assay: Inhibition of human neutrophil collagenase (Matrix metalloprotease-8)
Procedure, shortened: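 Catalytic domain of MMP8 (Phe79–Gly242) at 8 nM; fluorogenic substrate Dnp-Pro-Leu-Gly-Leu-Trp-Ala-D-Arg-NH2 at 1 × 10^-5 M; 10 mM CaCl2, 100 mM NaCl, 50 mM Tris/HCl pH 7.6, 25 °C. Initial hydrolysis rates were taken from the fluorescence rise at 350 nm over 100 s. IC50 values were fitted from these rates, and Ki values were derived from the kinetic data.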

Sequence of Neutrophil collagenase (P22894 whole entry): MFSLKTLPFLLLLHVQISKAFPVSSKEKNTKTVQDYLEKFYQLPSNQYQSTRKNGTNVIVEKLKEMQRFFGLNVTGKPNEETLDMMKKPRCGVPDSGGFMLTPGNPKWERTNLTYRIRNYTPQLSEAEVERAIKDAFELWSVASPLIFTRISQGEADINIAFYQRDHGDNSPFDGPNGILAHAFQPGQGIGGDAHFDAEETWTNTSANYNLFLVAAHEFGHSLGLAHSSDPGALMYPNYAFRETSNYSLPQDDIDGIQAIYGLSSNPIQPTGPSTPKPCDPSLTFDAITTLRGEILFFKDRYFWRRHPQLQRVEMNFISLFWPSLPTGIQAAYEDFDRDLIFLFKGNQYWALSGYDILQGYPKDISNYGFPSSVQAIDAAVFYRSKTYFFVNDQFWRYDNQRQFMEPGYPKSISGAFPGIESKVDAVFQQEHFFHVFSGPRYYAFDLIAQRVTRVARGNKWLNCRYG

Structure (SMILES)	Ki
CC(=O)NC(Cc1ccccc1)(C(=O)NO)C(=O)NCc1ccccc1 (stereo not given)	2300 nM
O=C(NO)C(O)(Cc1ccccc1)C(=O)NCc1ccccc1 (stereo not given)	1900 nM
CC(Cc1ccccc1)(C(=O)NO)C(=O)NCc1ccccc1 (stereo not given)	1100 nM
CCOC(=O)C(C)(Cc1ccccc1)C(=O)NO (stereo not given)	11000 nM
CC(Cc1ccccc1)(C(=O)NO)C(=O)NCc1ccc(C(=O)O)cc1 (stereo not given)	41000 nM
CC(Cc1ccccc1)(C(=O)NO)C(=O)Nc1ccccc1 (stereo not given)	44000 nM
CCOC(=O)C(C)(CC(C)C)C(=O)NO (stereo not given)	41000 nM
CC(Cc1ccccc1)(C(=O)NO)C(=O)NCCc1ccccc1 (stereo not given)	9600 nM
CC(Cc1ccccc1)(C(=O)NO)C(=O)Nc1cccc2ccccc12 (stereo not given)	45000 nM
CC(Cc1ccccc1)(C(=O)NO)C(=O)N1CCc2ccccc2C1 (stereo not given)	8100 nM

Now from value to molecule:

Ki	Structure (SMILES)
380 nM	CC(Cc1ccccc1)(C(=O)NO)C(=O)NCCCCc1ccccc1 (stereo not given)
1500 nM	O=C(NO)C1(C(=O)NCc2ccccc2)Cc2ccccc2C1
1900 nM	O=C(NO)C1(C(=O)NCCCc2ccccc2)Cc2ccccc2-c2ccccc2C1
240 nM	CC(Cc1ccccc1)(C(=O)NO)C(=O)NCCCc1ccccc1 (stereo not given)
300 nM	O=C(NO)C1(C(=O)NCCCc2ccccc2)Cc2ccccc2C1
